Measured values published in ChEMBL document CHEMBL5653631, “A Potent and Selective ULK1 Inhibitor Suppresses Autophagy and Sensitizes Cancer Cells to Nutrient Stress” (iScience, 2018).
One block for each compound: values may come before it.

What was measured:
[1] = target: T1, Bone morphogenetic protein receptor type-2 (Homo sapiens) (UniProt Q13873); assay: Inhibition of human recombinant BMPR2 at 500 nM related to control ULK1
T1 sequence (whole entry): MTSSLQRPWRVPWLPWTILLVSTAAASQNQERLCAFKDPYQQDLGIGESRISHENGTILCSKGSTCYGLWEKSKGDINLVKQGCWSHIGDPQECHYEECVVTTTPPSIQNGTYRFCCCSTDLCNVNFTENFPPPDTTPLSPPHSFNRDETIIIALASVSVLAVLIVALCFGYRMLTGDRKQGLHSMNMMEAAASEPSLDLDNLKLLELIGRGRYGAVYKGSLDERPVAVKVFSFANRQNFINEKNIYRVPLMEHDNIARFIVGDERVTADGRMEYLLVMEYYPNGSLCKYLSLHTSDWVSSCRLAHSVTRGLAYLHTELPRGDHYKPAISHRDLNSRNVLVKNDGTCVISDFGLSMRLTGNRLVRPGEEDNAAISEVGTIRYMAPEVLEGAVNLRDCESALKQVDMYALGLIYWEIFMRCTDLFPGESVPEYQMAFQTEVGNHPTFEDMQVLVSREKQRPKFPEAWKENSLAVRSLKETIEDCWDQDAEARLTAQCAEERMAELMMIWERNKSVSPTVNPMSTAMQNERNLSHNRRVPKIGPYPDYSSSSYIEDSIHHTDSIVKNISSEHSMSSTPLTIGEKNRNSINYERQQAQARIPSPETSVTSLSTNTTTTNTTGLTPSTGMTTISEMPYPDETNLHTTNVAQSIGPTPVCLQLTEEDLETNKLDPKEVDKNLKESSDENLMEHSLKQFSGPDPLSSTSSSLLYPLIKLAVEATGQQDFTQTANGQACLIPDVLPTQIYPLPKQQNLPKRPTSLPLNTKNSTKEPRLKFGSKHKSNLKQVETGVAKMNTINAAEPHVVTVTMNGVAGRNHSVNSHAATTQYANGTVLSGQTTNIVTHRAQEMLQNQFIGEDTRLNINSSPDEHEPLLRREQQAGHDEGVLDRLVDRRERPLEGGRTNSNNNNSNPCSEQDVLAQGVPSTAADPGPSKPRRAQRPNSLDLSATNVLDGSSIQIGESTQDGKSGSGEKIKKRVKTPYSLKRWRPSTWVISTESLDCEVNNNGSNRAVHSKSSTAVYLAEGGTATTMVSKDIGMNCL

[2] = target: T2, MAP kinase-activated protein kinase 5 (Homo sapiens) (UniProt Q8IW41); assay: Inhibition of human recombinant MAPKAPK5 at 500 nM related to control ULK1
T2 sequence (whole entry): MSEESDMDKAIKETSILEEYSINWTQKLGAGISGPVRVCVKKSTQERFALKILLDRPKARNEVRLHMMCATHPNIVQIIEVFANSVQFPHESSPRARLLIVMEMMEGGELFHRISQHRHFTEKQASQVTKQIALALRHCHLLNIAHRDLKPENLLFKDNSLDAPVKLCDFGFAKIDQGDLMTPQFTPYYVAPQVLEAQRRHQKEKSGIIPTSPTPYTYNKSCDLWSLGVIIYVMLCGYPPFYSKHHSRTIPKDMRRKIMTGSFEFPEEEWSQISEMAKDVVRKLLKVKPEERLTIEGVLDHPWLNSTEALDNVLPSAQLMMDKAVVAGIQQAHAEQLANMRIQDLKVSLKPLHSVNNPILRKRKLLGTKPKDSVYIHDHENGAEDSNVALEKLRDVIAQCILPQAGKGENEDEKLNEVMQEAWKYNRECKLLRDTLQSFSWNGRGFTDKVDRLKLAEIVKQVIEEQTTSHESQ

[3] = target: Serine/threonine-protein kinase WNK3 (Homo sapiens) (UniProt Q9BYP7); assay: Inhibition of human recombinant Wnk3 at 15 nM related to control ULK1
[4] = target: Serine/threonine-protein kinase mTOR (Homo sapiens) (UniProt P42345); assay: Inhibition of human recombinant FRAP at 15 nM related to control ULK1
[5] = target: Activin receptor type-2A (Homo sapiens) (UniProt P27037); assay: Inhibition of human recombinant ACTR2 at 15 nM in presence of ATP by radiometric assay relative to control
[6] = target: T3, TGF-beta receptor type-1 (Homo sapiens) (UniProt P36897); assay: Inhibition of human recombinant TGFbR1 at 15 nM in presence of ATP by radiometric assay relative to control
T3 sequence (whole entry): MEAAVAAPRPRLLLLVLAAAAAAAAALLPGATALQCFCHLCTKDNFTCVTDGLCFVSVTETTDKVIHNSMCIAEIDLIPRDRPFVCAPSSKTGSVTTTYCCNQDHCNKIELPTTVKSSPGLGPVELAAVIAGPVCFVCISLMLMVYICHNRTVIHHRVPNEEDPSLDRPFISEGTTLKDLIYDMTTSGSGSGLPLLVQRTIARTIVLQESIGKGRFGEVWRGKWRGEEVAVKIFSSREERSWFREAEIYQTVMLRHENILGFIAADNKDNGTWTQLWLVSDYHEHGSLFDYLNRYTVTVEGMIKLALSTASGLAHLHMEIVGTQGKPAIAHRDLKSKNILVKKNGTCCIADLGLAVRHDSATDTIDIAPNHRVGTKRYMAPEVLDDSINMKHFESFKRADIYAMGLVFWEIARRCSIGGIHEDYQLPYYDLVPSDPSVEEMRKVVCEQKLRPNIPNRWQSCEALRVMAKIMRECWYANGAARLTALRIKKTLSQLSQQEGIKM

[7] = target: Serine-protein kinase ATM (Homo sapiens) (UniProt Q13315); assay: Inhibition of human recombinant ATM at 15 nM in presence of ATP by radiometric assay relative to control
Summary of the method: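 Panel of 327 recombinant human kinases, each assayed in vitro by radiometric activity assay in duplicate at a single inhibitor concentration per compound, chosen with reference to its ULK1 inhibition. Activity remaining was expressed as percent of vehicle control, and percent inhibition was calculated as 100 minus percent activity remaining.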

[8] = target: Tyrosine-protein kinase Fer (Homo sapiens) (UniProt P16591); assay: Inhibition of human recombinant FER at 15 nM related to control ULK1
[9] = target: Ephrin type-A receptor 7 (Homo sapiens) (UniProt Q15375); assay: Inhibition of human recombinant EphA7 at 15 nM in presence of ATP by radiometric assay relative to control
[10] = target: Calcium/calmodulin-dependent protein kinase type 1B (Homo sapiens) (UniProt Q6P2M8); assay: Inhibition of human recombinant CaMK1b at 40 nM related to control ULK1
[11] = target: T1, Bone morphogenetic protein receptor type-2 (Homo sapiens); assay: Inhibition of human recombinant BMPR2 at 40 nM in presence of ATP by radiometric assay relative to control
[12] = target: Mitogen-activated protein kinase 8 (Homo sapiens) (UniProt P45983); assay: Inhibition of human recombinant JNK1 at 40 nM in presence of ATP by radiometric assay relative to control
[13] = target: Receptor-type tyrosine-protein kinase FLT3 (Homo sapiens) (UniProt P36888); assay: Inhibition of human recombinant FLT3 at 40 nM in presence of ATP by radiometric assay relative to control

fold change (FC) [1]: 0
fold change (FC) [2]: 0
Structure (SMILES): CNC(=O)c1ccccc1Oc1nc(Nc2cc(OC)c(OC)c(OC)c2)ncc1Br

fold change (FC) [3]: 0
fold change (FC) [4]: 0
inhibition [5]: 4%
inhibition [6]: 4%
inhibition [7]: 6%
fold change (FC) [8]: 0
inhibition [9]: 0%
Structure (SMILES): CC(C)[C@H](NC(=O)c1cc(-c2cnn3cc(-c4ccc(OCCN5CCCCC5)cc4)cnc23)cs1)C(F)(F)F

fold change (FC) [10]: 0
inhibition [11]: 6%
inhibition [12]: 0%
inhibition [13]: 19%
Structure (SMILES): O=C(N[C@@H](C1CC1)C(F)(F)F)c1cc(-c2cnn3cc(-c4ccc(F)cc4)cnc23)cs1
